Active and inactive are the calls of the source.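 Rule for the calls: active = compounds blocking at least half of the virus-caused cell damage in the dose series; inactive = the rest.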
System: HEp-2 RSV Long CPE inhibition, luminescence
Assay: inhibitors of RSV-induced HEp-2 cell death – RSV Long, synthesized compounds, set 5, dose response (AID 493088)
Summary of the method: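 Material: RSV Long-infected HEp-2 cells. Also added: RSV strain Long at multiplicity of infection 0.45. Compound dosing: 8 doses, 1:2 steps, 0.39–50 µM, 0.5% DMSO. Schedule: 6-day incubation of infected, compound-treated cells at 37 °C. Measured by: luminescent CPE signal. Read-out: % CPE inhibition versus cell-only and virus-only wells, plus IC50.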

Row | Structure (SMILES) | IC50
1 | CCOC(=O)c1ccc2[nH]c3c(c2c1)CN(C)CC3 | 28.4 µM
2 | COCCCNC(=O)c1ccc(Cn2c(=O)c3ccccc3n(Cc3ccc(C)cc3)c2=O)cc1 | 1.71 µM
3 | Cc1ncccc1NC(=O)[C@@H]1CCCN1S(=O)(=O)c1cccc2cccnc12 | > 50 µM (inactive)
4 | CC(=O)c1ccccc1NC(=O)[C@@H]1CCCN1S(=O)(=O)c1cccc2cccnc12 | > 50 µM (inactive)
5 | CCc1ccccc1NC(=O)[C@@H]1CCCN1S(=O)(=O)c1cccc2cccnc12 | 16.2 µM
